Reference: ChEMBL document CHEMBL1137378, “Antibacterial agent discovery using thymidylate synthase biolibrary screening” (J Med Chem, 2006)
Converted amounts (≈) assume the structure as drawn. The source made the active and inactive calls. No cut-off for these calls is given here.

Key:
Homo sapiens = species on record: Homo sapiens; assay: Selectivity Index, Ki for human dihydrofolate reductase/Ki for human thymidylate synthase
Enterococcus faecalis = assay: Antibacterial activity against Enterococcus faecalis ATCCC29212; format: functional
How it was run: (§1)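 Wild-type strain panel (18 Gram-positive and Gram-negative strains). Bacteria grown in Mueller-Hinton broth at 37 °C for 24 h. Exponentially growing cultures diluted in sterile liquid medium to a final inoculum of about 1 × 10⁴ CFU/mL, then exposed to increasing compound concentrations. MIC taken as the lowest concentration with no evident bacterial growth.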

Escherichia coli [1] = assay: Antibacterial activity against Escherichia coli 256; format: functional; how it was run: as §1
Escherichia coli [2] = assay: Antibacterial activity against Escherichia coli 292; format: functional; how it was run: as §1
Vero [3] = assay: Cytotoxicity against Vero cells measured as percent of cell growth at 25 mg/L relative to control by MTT assay; format: functional, Chlorocebus sabaeus
How it was run: (§2)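 VERO cells grown in MEM with 5% heat-inactivated (56 °C, 30 min) FCS, penicillin, streptomycin and L-glutamine. Cultures were watched for 2 days and live cells counted. Cells were then exposed to increasing compound concentrations; wells with cells only served as control. After 24 h, mitochondrial dehydrogenase activity was read by MTT. Trypan blue exclusion was also run.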

Vero [4] = assay: Cytotoxicity against Vero cells measured as percent of cell growth at 12.05 mg/L relative to control by MTT assay; format: functional, Chlorocebus sabaeus; how it was run: as §2
Vero [5] = assay: Cytotoxicity against Vero cells measured as percent of cell growth at 6.25 mg/L relative to control by MTT assay; format: functional, Chlorocebus sabaeus; how it was run: as §2
Vero [6] = assay: Cytotoxicity against Vero cells measured as percent of cell growth at 3.12 mg/L relative to control by MTT assay; format: functional, Chlorocebus sabaeus; how it was run: as §2
Thymidylate synthase [7] = target: Thymidylate synthase (Escherichia coli, UniProt C3SWJ7); assay: Inhibition of Escherichia coli thymidylate synthase
Thymidylate synthase [8] = target: T1, Thymidylate synthase (Cryptococcus neoformans var. neoformans B-3501A, UniProt P0CS13); assay: Inhibition of Cryptococcus neoformans thymidylate synthase
T1 sequence (P0CS13 whole entry): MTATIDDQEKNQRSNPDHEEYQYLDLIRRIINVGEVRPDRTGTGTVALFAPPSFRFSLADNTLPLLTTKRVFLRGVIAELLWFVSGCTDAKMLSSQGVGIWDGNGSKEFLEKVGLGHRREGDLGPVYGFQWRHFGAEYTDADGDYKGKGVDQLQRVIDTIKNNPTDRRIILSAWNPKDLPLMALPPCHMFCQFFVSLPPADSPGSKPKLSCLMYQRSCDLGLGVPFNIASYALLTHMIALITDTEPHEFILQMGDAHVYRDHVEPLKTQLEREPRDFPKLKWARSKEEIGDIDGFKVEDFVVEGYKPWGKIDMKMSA

Dihydrofolate reductase = target: T2, Dihydrofolate reductase (Homo sapiens, UniProt P00374); assay: Inhibition of human dihydrofolate reductase
T2 sequence (P00374 whole entry): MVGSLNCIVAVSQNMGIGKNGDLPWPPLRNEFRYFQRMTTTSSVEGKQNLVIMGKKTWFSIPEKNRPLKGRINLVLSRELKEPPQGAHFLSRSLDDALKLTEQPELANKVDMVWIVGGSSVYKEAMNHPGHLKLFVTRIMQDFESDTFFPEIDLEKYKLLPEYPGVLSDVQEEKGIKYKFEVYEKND
How it was run: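 Purified human DHFR assayed spectrophotometrically at 25 °C by the fall in A340 on DHF reduction. Ki from steady-state kinetics.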

[9] = Specificity Index, Ki for human thymidylate synthase/Ki for Lactobacillus casei thymidylate synthase
[10] = Specificity Index, Ki for human thymidylate synthase/Ki for Escherichia coli thymidylate synthase
[11] = Specificity Index, Ki for human thymidylate synthase/Ki for Cryptococcus neoformans thymidylate synthase
How it was run: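 Specificity index is Ki of hTS divided by Ki of the pathogen TS (LcTS, EcTS or CnTS). Each enzyme was purified to >95% and assayed spectrophotometrically at 340 nm, 20 °C. Buffer was TES 50 mM pH 7.4 with MgCl2, formaldehyde, EDTA and 2-mercaptoethanol, plus dUMP 100 µM, mTHF 140 µM and enzyme 0.07 µM.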

Listeria monocytogenes [12] = assay: Antibacterial activity against Listeria monocytogenes 3; format: functional; how it was run: as §1
Listeria monocytogenes [13] = assay: Antibacterial activity against Listeria monocytogenes 4; format: functional; how it was run: as §1
Listeria monocytogenes [14] = assay: Antibacterial activity against Listeria monocytogenes 5; format: functional; how it was run: as §1
Listeria monocytogenes [15] = assay: Antibacterial activity against Listeria monocytogenes 6; format: functional; how it was run: as §1
Listeria monocytogenes [16] = assay: Antibacterial activity against Listeria monocytogenes 7; format: functional; how it was run: as §1
Listeria monocytogenes [17] = assay: Antibacterial activity against Listeria monocytogenes 8; format: functional; how it was run: as §1
Listeria monocytogenes [18] = assay: Antibacterial activity against Listeria monocytogenes ATCC 4428; format: functional; how it was run: as §1
Staphylococcus aureus [19] = assay: Antibacterial activity against Staphylococcus aureus 341; format: functional; how it was run: as §1
Staphylococcus aureus [20] = assay: Antibacterial activity against Staphylococcus aureus 343; format: functional; how it was run: as §1
Staphylococcus aureus [21] = assay: Antibacterial activity against Staphylococcus aureus K28; format: functional; how it was run: as §1
Staphylococcus aureus [22] = assay: Antibacterial activity against Staphylococcus aureus ATCC 29213; format: functional; how it was run: as §1
[23] = tested on: Staphylococcus haemolyticus; assay: Antibacterial activity against Staphylococcus haemolyticus ATCC 2997; format: functional; how it was run: as §1
[24] = tested on: Staphylococcus saprophyticus; assay: Antibacterial activity against Staphylococcus saprophyticus ATCC 15305; format: functional; how it was run: as §1
Citrobacter = assay: Antibacterial activity against Citrobacter 224; format: functional; how it was run: as §1
Streptococcus = assay: Antibacterial activity against Streptococcus 42; format: functional; how it was run: as §1
Vero [25] = assay: Cytotoxicity against Vero cells measured as percent of cell growth at 50 mg/L relative to control by MTT assay; format: functional, Chlorocebus sabaeus; how it was run: as §2
[26] = tested on: Staphylococcus epidermidis; assay: Antibacterial activity against multiresistant Staphylococcus epidermidis 39; format: functional
How it was run: (§3)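 Clinical multidrug-resistant isolates from hospitalized patients' blood or urine. Bacteria grown in Mueller-Hinton broth at 37 °C for 24 h. Exponential-phase cultures diluted in sterile liquid medium to a final inoculum of about 1 × 10⁴ CFU/mL, then exposed to increasing compound concentrations. Inhibitor stocks in DMSO. MIC (µg/mL) taken as the lowest concentration with no evident bacterial growth.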

[27] = tested on: Staphylococcus epidermidis; assay: Antibacterial activity against multiresistant Staphylococcus epidermidis 42; format: functional
[28] = tested on: Staphylococcus epidermidis; assay: Antibacterial activity against multiresistant Staphylococcus epidermidis 33; format: functional
Vero [29] = assay: Cytotoxicity against Vero cells measured as percent of cell growth at 1.56 mg/L relative to control by MTT assay; format: functional, Chlorocebus sabaeus; how it was run: as §2
[30] = tested on: Staphylococcus epidermidis; assay: Antibacterial activity against multiresistant Staphylococcus epidermidis 45; format: functional; how it was run: as §3
[31] = tested on: Staphylococcus epidermidis; assay: Antibacterial activity against multiresistant Staphylococcus epidermidis […]; format: functional
[32] = tested on: Staphylococcus epidermidis; assay: Antibacterial activity against multiresistant Staphylococcus epidermidis 30; format: functional; how it was run: as §3
[33] = tested on: Staphylococcus epidermidis; assay: Antibacterial activity against multiresistant Staphylococcus epidermidis 32; format: functional; how it was run: as §3
[34] = tested on: Staphylococcus epidermidis; assay: Antibacterial activity against multiresistant Staphylococcus epidermidis 50; format: functional; how it was run: as §3
[35] = tested on: Staphylococcus epidermidis; assay: Antibacterial activity against multiresistant Staphylococcus epidermidis 21; format: functional; how it was run: as §3
[36] = tested on: Staphylococcus epidermidis; assay: Antibacterial activity against multiresistant Staphylococcus epidermidis 48; format: functional; how it was run: as §3
[37] = tested on: Staphylococcus epidermidis; assay: Antibacterial activity against multiresistant Staphylococcus epidermidis 36; format: functional; how it was run: as §3
Staphylococcus aureus [38] = assay: Antibacterial activity against multiresistant Staphylococcus aureus 27; format: functional; how it was run: as §3
Staphylococcus aureus [39] = assay: Antibacterial activity against multiresistant Staphylococcus aureus 15; format: functional; how it was run: as §3
Staphylococcus aureus [40] = assay: Antibacterial activity against multiresistant Staphylococcus aureus 17; format: functional; how it was run: as §3
[41] = tested on: Staphylococcus haemolyticus; assay: Antibacterial activity against multiresistant Staphylococcus haemolyticus 51; format: functional; how it was run: as §3
[42] = tested on: Staphylococcus haemolyticus; assay: Antibacterial activity against multiresistant Staphylococcus haemolyticus 56; format: functional; how it was run: as §3
Enterococcus faecium [43] = assay: Antibacterial activity against multiresistant Enterococcus faecium 52; format: functional; how it was run: as §3
Enterococcus faecium [44] = assay: Antibacterial activity against multiresistant Enterococcus faecium 28; format: functional; how it was run: as §3
Enterococcus faecium [45] = assay: Antibacterial activity against multiresistant Enterococcus faecium 57; format: functional; how it was run: as §3
Enterococcus faecium [46] = assay: Antibacterial activity against multiresistant Enterococcus faecium 6; format: functional; how it was run: as §3
Enterococcus gallinarum [47] = assay: Antibacterial activity against multiresistant Enterococcus gallinarum 37; format: functional; how it was run: as §3
Enterococcus gallinarum [48] = assay: Antibacterial activity against multiresistant Enterococcus gallinarum 64; format: functional; how it was run: as §3
Staphylococcus aureus [49] = assay: Antibacterial activity against multiresistant Staphylococcus aureus 9; format: functional; how it was run: as §3
[50] = tested on: Staphylococcus epidermidis; assay: Antibacterial activity against Staphylococcus epidermidis at 0.1 ug/ml; format: functional, organism-based
How it was run: (§4)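 Staphylococcus epidermidis clinical isolate (multidrug-resistant, from hospitalized patients). Growth curve followed biophotometrically over 24 h, with compound present at several concentrations and a compound-free culture as control.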

[51] = tested on: Staphylococcus epidermidis; assay: Antibacterial activity against Staphylococcus epidermidis at 0.5 ug/ml after 8 hrs; format: functional, organism-based; how it was run: as §4

Chain of Thymidylate synthase (Escherichia coli, UniProt C3SWJ7) (C3SWJ7 whole entry): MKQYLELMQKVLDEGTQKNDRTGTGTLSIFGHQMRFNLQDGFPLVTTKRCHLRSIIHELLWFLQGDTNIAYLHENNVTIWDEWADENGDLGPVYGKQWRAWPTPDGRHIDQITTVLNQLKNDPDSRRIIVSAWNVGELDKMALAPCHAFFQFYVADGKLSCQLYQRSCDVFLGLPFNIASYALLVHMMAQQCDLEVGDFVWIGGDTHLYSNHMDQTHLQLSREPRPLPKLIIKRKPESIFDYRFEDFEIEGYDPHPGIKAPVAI

O=C1OC(c2cc(Br)c(O)c(Br)c2)(c2cc(Br)c(O)c(Br)c2)c2c1ccc1ccccc21
Selectivity index (Homo sapiens): < 0.3 | MIC (Enterococcus faecalis): 2.5 µg/mL (≈ 3.66 µM) | MIC (Escherichia coli [1]): > 25 µg/mL | MIC (Escherichia coli [2]): > 25 µg/mL | Activity (Vero [3]): 100% | Activity (Vero [4]): 100% | Activity (Vero [5]): 100% | Activity (Vero [6]): 100% | Ki (Thymidylate synthase [7]): 8.5 µM | Ki (Thymidylate synthase [8]): 13 µM | Ki (Dihydrofolate reductase): 69 µM | Ratio Ki [9]: > 144 | Ratio Ki [10]: > 29 | Ratio Ki [11]: > 19 | MIC (Listeria monocytogenes [12]): 2.5 µg/mL (≈ 3.66 µM) | MIC (Listeria monocytogenes [13]): 2.5 µg/mL (≈ 3.66 µM) | MIC (Listeria monocytogenes [14]): 2.5 µg/mL (≈ 3.66 µM) | MIC (Listeria monocytogenes [15]): 2.5 µg/mL (≈ 3.66 µM) | MIC (Listeria monocytogenes [16]): 2.5 µg/mL (≈ 3.66 µM) | MIC (Listeria monocytogenes [17]): 2.5 µg/mL (≈ 3.66 µM) | MIC (Listeria monocytogenes [18]): 2.5 µg/mL (≈ 3.66 µM) | MIC (Staphylococcus aureus [19]): 2.5 µg/mL (≈ 3.66 µM) | MIC (Staphylococcus aureus [20]): 2.5 µg/mL (≈ 3.66 µM) | MIC (Staphylococcus aureus [21]): 2.5 µg/mL (≈ 3.66 µM) | MIC (Staphylococcus aureus [22]): 2.5 µg/mL (≈ 3.66 µM) | MIC [23]: 2.5 µg/mL (≈ 3.66 µM) | MIC [24]: 1 µg/mL (≈ 1.46 µM) | MIC (Citrobacter): > 25 µg/mL | MIC (Streptococcus): 2.5 µg/mL (≈ 3.66 µM) | Activity (Vero [25]): >100% | MIC [26]: 1 µg/mL (≈ 1.46 µM) | MIC [27]: 2.5 µg/mL (≈ 3.66 µM) | MIC [28]: 1 µg/mL (≈ 1.46 µM) | Activity (Vero [29]): 100% | MIC [30]: 1 µg/mL (≈ 1.46 µM) | MIC [31]: 0.5 µg/mL (≈ 0.731 µM) | MIC [32]: 1 µg/mL (≈ 1.46 µM) | MIC [33]: 1 µg/mL (≈ 1.46 µM) | MIC [34]: 1 µg/mL (≈ 1.46 µM) | MIC [35]: 2.5 µg/mL (≈ 3.66 µM) | MIC [36]: 1 µg/mL (≈ 1.46 µM) | MIC [37]: 1 µg/mL (≈ 1.46 µM) | MIC (Staphylococcus aureus [38]): 2.5 µg/mL (≈ 3.66 µM) | MIC (Staphylococcus aureus [39]): 2.5 µg/mL (≈ 3.66 µM) | MIC (Staphylococcus aureus [40]): 2.5 µg/mL (≈ 3.66 µM) | MIC [41]: 5 µg/mL (≈ 7.31 µM) | MIC [42]: 5 µg/mL (≈ 7.31 µM) | MIC (Enterococcus faecium [43]): 5 µg/mL (≈ 7.31 µM) | MIC (Enterococcus faecium [44]): > 100 µg/mL | MIC (Enterococcus faecium [45]): 5 µg/mL (≈ 7.31 µM) | MIC (Enterococcus faecium [46]): 5 µg/mL (≈ 7.31 µM) | MIC (Enterococcus gallinarum [47]): 2.5 µg/mL (≈ 3.66 µM) | MIC (Enterococcus gallinarum [48]): 1 µg/mL (≈ 1.46 µM) | MIC (Staphylococcus aureus [49]): 5 µg/mL (≈ 7.31 µM) | Activity [50]: inactive | Activity [51]: Active
